Measured values published in ChEMBL document CHEMBL1129944, “[[(Arylpiperazinyl)alkyl]thio]thieno[2,3-d]pyrimidinone derivatives as high-affinity, selective 5-HT1A receptor ligands” (J Med Chem, 1997).

Key:
[1] = target: T1, Adrenergic receptor alpha-1 (Rattus norvegicus, UniProt P15823+P23944+P43140); experiment: In vitro inhibitory concentration against radioligand [3H]prazosin binding to alpha-1 adrenergic receptor in rat cortical membrane.; format: cell membranes
T1 sequence (P15823 whole entry): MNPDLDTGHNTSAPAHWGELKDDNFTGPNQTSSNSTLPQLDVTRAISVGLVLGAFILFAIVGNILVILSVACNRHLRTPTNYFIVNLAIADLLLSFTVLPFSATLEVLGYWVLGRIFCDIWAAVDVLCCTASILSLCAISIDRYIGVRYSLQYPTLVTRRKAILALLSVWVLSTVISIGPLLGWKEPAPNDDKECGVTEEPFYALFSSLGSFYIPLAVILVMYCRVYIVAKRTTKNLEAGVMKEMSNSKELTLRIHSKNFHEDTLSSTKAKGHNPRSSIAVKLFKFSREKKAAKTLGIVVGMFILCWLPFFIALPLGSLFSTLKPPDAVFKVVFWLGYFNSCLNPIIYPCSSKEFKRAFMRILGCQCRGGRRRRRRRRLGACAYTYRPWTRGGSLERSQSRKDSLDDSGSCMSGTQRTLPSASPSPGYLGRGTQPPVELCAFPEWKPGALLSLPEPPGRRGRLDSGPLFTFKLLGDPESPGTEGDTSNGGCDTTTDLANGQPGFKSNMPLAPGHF
T1 sequence (P23944 whole entry): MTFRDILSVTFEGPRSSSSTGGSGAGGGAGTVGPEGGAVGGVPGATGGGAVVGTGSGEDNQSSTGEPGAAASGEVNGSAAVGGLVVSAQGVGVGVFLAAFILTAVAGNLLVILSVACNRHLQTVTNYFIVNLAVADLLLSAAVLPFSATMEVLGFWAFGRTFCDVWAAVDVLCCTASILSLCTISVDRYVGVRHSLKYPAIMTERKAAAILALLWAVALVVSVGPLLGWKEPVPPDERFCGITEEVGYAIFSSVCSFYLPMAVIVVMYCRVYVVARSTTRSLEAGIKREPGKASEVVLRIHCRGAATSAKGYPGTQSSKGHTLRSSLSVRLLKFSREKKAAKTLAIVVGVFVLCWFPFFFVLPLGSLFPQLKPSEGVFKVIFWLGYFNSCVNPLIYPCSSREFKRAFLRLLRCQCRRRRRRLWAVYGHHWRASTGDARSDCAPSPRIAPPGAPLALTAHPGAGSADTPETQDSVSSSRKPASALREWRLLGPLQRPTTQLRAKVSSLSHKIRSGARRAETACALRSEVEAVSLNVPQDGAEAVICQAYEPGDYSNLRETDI
T1 sequence (P43140 whole entry): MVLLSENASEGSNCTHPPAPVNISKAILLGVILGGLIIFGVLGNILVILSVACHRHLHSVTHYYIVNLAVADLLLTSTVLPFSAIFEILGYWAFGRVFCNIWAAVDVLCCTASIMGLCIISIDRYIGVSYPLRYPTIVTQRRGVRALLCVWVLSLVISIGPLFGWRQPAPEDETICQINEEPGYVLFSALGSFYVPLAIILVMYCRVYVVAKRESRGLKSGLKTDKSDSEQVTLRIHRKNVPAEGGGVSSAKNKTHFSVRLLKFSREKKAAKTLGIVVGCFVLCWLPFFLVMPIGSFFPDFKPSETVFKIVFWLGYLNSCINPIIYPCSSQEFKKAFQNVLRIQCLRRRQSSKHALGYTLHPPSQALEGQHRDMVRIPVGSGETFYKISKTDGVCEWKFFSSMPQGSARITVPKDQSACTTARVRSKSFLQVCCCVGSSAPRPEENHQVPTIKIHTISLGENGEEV
Outline: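 Male CRL:CD(SD)BR-COBS rats (~150 g) were decapitated. Cortex was homogenized in 50 mM Tris-HCl pH 7.4, spun at 50000g, given 10 min at 37 °C and washed. Incubation buffer had 0.1% ascorbic acid and 10 μM pargyline. GF/B filtration and scintillation counting; IC50 from dose-inhibition curves.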

[2] = target: 5-hydroxytryptamine receptor 1B (Rattus norvegicus, UniProt P28564); experiment: In vitro inhibitory concentration against radioligand [3H]5-HT binding to 5-hydroxytryptamine 1B receptor in rat striatal membrane; format: cell membranes, Striatum
Outline: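 Striatum came from decapitated male rats (~150 g). Membranes were washed in 50 mM Tris-HCl pH 7.4 with a 10 min preincubation at 37 °C. Incubation buffer had 4 mM CaCl2, 0.1% ascorbic acid and 10 μM pargyline. [3H]5-HT 2 nM final, 30 min at 25 °C; nonspecific binding with 5-HT 10 μM. Bound ligand collected by filtration and scintillation-counted; IC50 by curve fitting.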

[3] = target: T2, 5-hydroxytryptamine receptor 1A (Rattus norvegicus, UniProt P19327); experiment: In vitro inhibitory concentration against radioligand [3H]8-OH-DPAT binding to 5-hydroxytryptamine 1A receptor in rat hippocampal membrane.; format: cell membranes, Hippocampus
T2 sequence (P19327 whole entry): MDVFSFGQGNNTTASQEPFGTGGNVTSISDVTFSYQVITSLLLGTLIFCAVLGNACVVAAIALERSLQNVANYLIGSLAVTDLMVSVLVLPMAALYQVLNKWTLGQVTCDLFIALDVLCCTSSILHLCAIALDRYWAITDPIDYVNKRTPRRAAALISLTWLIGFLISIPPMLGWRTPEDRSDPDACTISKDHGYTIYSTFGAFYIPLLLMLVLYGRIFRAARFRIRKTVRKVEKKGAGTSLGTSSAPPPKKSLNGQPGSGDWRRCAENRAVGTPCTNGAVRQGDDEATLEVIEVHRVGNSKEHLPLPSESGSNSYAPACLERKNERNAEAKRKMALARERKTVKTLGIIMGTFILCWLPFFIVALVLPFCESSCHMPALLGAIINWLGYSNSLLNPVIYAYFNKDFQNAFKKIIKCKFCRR
Outline: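 Rat hippocampal membranes (male SD rats, ~150 g) were washed in 50 mM Tris-HCl pH 7.4, including 10 min at 37 °C. Incubation buffer contained 4 mM CaCl2 and 10 μM pargyline. Filtered onto GF/B and counted; 50% inhibitory concentration from fitted curves.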

[4] = target: Serotonin 1a (5-HT1a) receptor/Adrenergic receptor alpha-1 (Rattus norvegicus) (UniProt P15823+P23944+P43140+P19327); experiment: Selectivity for alpha-1-adrenergic receptor to that of 5-HT1A receptor.; format: protein assay
Outline: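 Ratio of IC50 at α1-adrenoceptors ([3H]prazosin, rat cortex) to IC50 at 5-HT1A receptors ([3H]-8-OH-DPAT, rat hippocampus). Each IC50 came from radioligand displacement curves.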

[5] = target: 5-hydroxytryptamine receptor 1B (Rattus norvegicus) (UniProt P28564); experiment: Compound at 10E-5 M was tested in vitro for the inhibition of radioligand [3H]5-HT binding to 5-hydroxytryptamine 1B receptor in rat striatal membrane; format: cell membranes; conditions: Striatum
Chain of 5-hydroxytryptamine receptor 1B (Rattus norvegicus) (P28564 whole entry): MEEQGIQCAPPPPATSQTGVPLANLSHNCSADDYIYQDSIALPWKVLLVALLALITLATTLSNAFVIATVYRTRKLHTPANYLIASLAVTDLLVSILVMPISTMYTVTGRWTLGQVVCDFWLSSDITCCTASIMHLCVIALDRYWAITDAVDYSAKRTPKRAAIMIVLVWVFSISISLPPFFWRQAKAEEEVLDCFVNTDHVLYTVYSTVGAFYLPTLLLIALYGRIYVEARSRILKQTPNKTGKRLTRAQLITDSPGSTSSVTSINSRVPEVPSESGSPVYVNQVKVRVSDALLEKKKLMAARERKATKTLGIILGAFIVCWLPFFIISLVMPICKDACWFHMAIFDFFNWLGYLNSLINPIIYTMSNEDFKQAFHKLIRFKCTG

Chain of 5-hydroxytryptamine receptor 1B (P28564 whole entry): as above

SMILES: COc1ccccc1C1CCN(CCCSc2nc3sc(C)c(C)c3c(=O)n2N)CC1
- IC50 [1]: 36 nM
- IC50 [2]: 1400 nM
- IC50 [3]: 0.8 nM

SMILES: Cc1sc2nc(SCCCN3CCN(c4ncccn4)CC3)n(N)c(=O)c2c1C
- Selectivity [4]: 74
- IC50 [1]: 506 nM
- inhibition [5]: < 50%
- IC50 [3]: 6.8 nM

SMILES: COc1ccccc1N1CCN(CCCSc2nc3sc(C)c(C)c3c(=O)n2N)CC1
- IC50 [1]: 7.3 nM
- IC50 [2]: 700 nM
- IC50 [3]: 0.3 nM
